Measurements reported in ChEMBL document CHEMBL1124255, “7-substituted 5-amino-1-cyclopropyl-6,8-difluoro-1,4-dihydro-4-oxo-3- quinolinecarboxylic acids: synthesis and biological activity of a new class of quinolone antibacterials” (J Med Chem, 1988).
≈ marks a conversion by molar mass, not a printed value.

Columns and labels:
Enterobacter cloacae = test: Antibacterial activity against Enterobacter cloacae MA2646; assay type: functional
Escherichia coli [1] = test: Antibacterial activity against Escherichia coli H560; assay type: functional
In short: (§1)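 Minimum inhibitory concentration measured by standard microtitration, run as part of a panel of 11 bacterial organisms.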

Escherichia coli [2] = test: Antibacterial activity against Escherichia coli Vogel; assay type: functional; in short: as §1
DNA gyrase = DNA gyrase (Escherichia coli, UniProt P0AES4+P0AES6); test: 50% inhibitory concentration against DNA-gyrase; assay type: protein-complex assay
Klebsiella pneumoniae = test: Antibacterial activity against Klebsiella pneumoniae MGH-2; assay type: functional; in short: as §1
Providencia rettgeri = test: Antibacterial activity against Providencia rettgeri M1771; assay type: functional; in short: as §1
Pseudomonas aeruginosa = test: Antibacterial activity against Pseudomonas aeruginosa UI-18; assay type: functional; in short: as §1
Staphylococcus aureus [3] = test: Antibacterial activity against Staphylococcus aureus UC76; assay type: functional; in short: as §1
Staphylococcus aureus [4] = test: Antibacterial activity against Staphylococcus aureus H-228; assay type: functional; in short: as §1
Streptococcus pneumoniae = test: Antibacterial activity against Streptococcus pneumoniae SV-1; assay type: functional; in short: as §1
Streptococcus pyogenes = test: Antibacterial activity against Streptococcus pyogenes C203; assay type: functional; in short: as §1
Enterococcus faecalis = test: Antibacterial activity against Streptococcus faecalis MGH-2; assay type: functional; in short: as §1
Escherichia coli [5] = test: Median protective dose against Escherichia coli, determined in acute, lethal systemic infection in female charles river CD-1 mice (po); assay type: functional; design: PD50: unit not given here; details: for ED50: Escherichia coli, po, read-out: PD50
In short: (§2)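 Female Charles River CD-1 mice (18-22 g) were challenged intraperitoneally with about 100 median lethal doses in 0.5 mL 5% hog gastric mucin. Single compound doses in a twofold rising series were given in 0.5 mL at the time of challenge: sc as aqueous solution, po by gavage in 5% gum acacia. Groups of eight mice were used per dose. PD50 was estimated from survival percentages by log probit.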

Escherichia coli [6] = test: Median protective dose against Escherichia coli, determined in acute, lethal systemic infection in female charles river CD-1 mice (sc); assay type: functional; details: read-out: PD50; in short: as §2

Compound | MIC (Enterobacter cloacae) [µg/mL] | MIC (Escherichia coli [1]) [µg/mL] | MIC (Escherichia coli [2]) [µg/mL] | IC50 (DNA gyrase) [µM] | MIC (Klebsiella pneumoniae) [µg/mL] | MIC (Providencia rettgeri) [µg/mL] | MIC (Pseudomonas aeruginosa) [µg/mL] | MIC (Staphylococcus aureus [3]) [µg/mL] | MIC (Staphylococcus aureus [4]) [µg/mL] | MIC (Streptococcus pneumoniae) [µg/mL] | MIC (Streptococcus pyogenes) [µg/mL] | MIC (Enterococcus faecalis) [µg/mL] | PD50 (Escherichia coli [5]) | ED50 (Escherichia coli [6]) [mg/kg] | ED50 (Escherichia coli [5]) [mg/kg]
CC(=O)Nc1c(F)c(N2CCNCC2)c(F)c2c1c(=O)c(C(=O)O)cn2C1CC1 | > 25 | > 25 | > 25 | > 246 | > 25 | > 25 | > 25 | > 25 | > 25 | > 25 | > 25 | > 25 | – | – | –
CCNCC1CCN(c2c(F)c(N)c3c(=O)c(C(=O)O)cn(C4CC4)c3c2F)C1 (stereo not given) | 0.05 (≈ 0.123 µM) | 0.013 (≈ 0.032 µM) | 0.05 (≈ 0.123 µM) | 6.64 | 0.05 (≈ 0.123 µM) | 0.05 (≈ 0.123 µM) | 0.4 (≈ 0.984 µM) | 0.003 (≈ 0.00738 µM) | 0.013 (≈ 0.032 µM) | 0.003 (≈ 0.00738 µM) | 0.013 (≈ 0.032 µM) | 0.025 (≈ 0.0615 µM) | 16 | 2.4 | –
Nc1c(F)c(N2CCC(N)C2)c(F)c2c1c(=O)c(C(=O)O)cn2C1CC1 (stereo not given) | 0.006 (≈ 0.0165 µM) | 0.003 (≈ 0.00823 µM) | 0.006 (≈ 0.0165 µM) | 7.14 | 0.006 (≈ 0.0165 µM) | 0.025 (≈ 0.0686 µM) | 0.05 (≈ 0.137 µM) | 0.006 (≈ 0.0165 µM) | 0.013 (≈ 0.0357 µM) | 0.006 (≈ 0.0165 µM) | 0.025 (≈ 0.0686 µM) | 0.025 (≈ 0.0686 µM) | – | 0.4 | 1.6
O=C(O)c1cn(C2CC2)c2c(F)c(N3CCNCC3)c(F)cc2c1=O | 0.05 (≈ 0.143 µM) | 0.025 (≈ 0.0716 µM) | 0.1 (≈ 0.286 µM) | 8.02 | 0.05 (≈ 0.143 µM) | 0.1 (≈ 0.286 µM) | 0.2 (≈ 0.573 µM) | 0.1 (≈ 0.286 µM) | 0.4 (≈ 1.15 µM) | 0.8 (≈ 2.29 µM) | 0.8 (≈ 2.29 µM) | 0.4 (≈ 1.15 µM) | 0.45 | 0.3 | –
CNc1c(F)c(N2CCNCC2)c(F)c2c1c(=O)c(C(=O)O)cn2C1CC1 | 0.1 (≈ 0.264 µM) | 0.025 (≈ 0.0661 µM) | 0.1 (≈ 0.264 µM) | 36.5 | 0.1 (≈ 0.264 µM) | 0.8 (≈ 2.11 µM) | 1.6 (≈ 4.23 µM) | 0.2 (≈ 0.529 µM) | 0.8 (≈ 2.11 µM) | 0.8 (≈ 2.11 µM) | 3.1 (≈ 8.19 µM) | 1.6 (≈ 4.23 µM) | – | 0.8 | 1.5
CN1CCN(c2c(F)c(N)c3c(=O)c(C(=O)O)cn(C4CC4)c3c2F)CC1 | 0.013 (≈ 0.0344 µM) | 0.003 (≈ 0.00793 µM) | 0.013 (≈ 0.0344 µM) | 7.4 | 0.013 (≈ 0.0344 µM) | 0.05 (≈ 0.132 µM) | 0.1 (≈ 0.264 µM) | 0.025 (≈ 0.0661 µM) | 0.05 (≈ 0.132 µM) | 0.2 (≈ 0.529 µM) | 0.4 (≈ 1.06 µM) | 0.1 (≈ 0.264 µM) | – | 1.1 | 2.2
Nc1c(F)c(N2CCNCC2)c(F)c2c1c(=O)c(C(=O)O)cn2C1CC1 | 0.013 (≈ 0.0357 µM) | 0.003 (≈ 0.00823 µM) | 0.013 (≈ 0.0357 µM) | 7.68 | 0.025 (≈ 0.0686 µM) | 0.05 (≈ 0.137 µM) | 0.025 (≈ 0.0686 µM) | 0.013 (≈ 0.0357 µM) | 0.05 (≈ 0.137 µM) | 0.05 (≈ 0.137 µM) | 0.2 (≈ 0.549 µM) | 0.05 (≈ 0.137 µM) | – | 0.2 | 0.8
CC1COc2c(N3CCN(C)CC3)c(F)c(N)c3c(=O)c(C(=O)O)cn1c23 (stereo not given) | 0.8 (≈ 2.13 µM) | 0.1 (≈ 0.266 µM) | 0.2 (≈ 0.531 µM) | 69.1 | 0.4 (≈ 1.06 µM) | 1.6 (≈ 4.25 µM) | 0.8 (≈ 2.13 µM) | 0.2 (≈ 0.531 µM) | 0.8 (≈ 2.13 µM) | 3.1 (≈ 8.24 µM) | 3.1 (≈ 8.24 µM) | 1.6 (≈ 4.25 µM) | – | 4.6 | 7.5
